Laboratory results published in ChEMBL document CHEMBL2401716, “Design and stereoselective synthesis of novel isosteviol-fused pyrazolines and pyrazoles as potential anticancer agents” (Eur J Med Chem, 2013).
One block for each compound: values may come before it.

Columns and labels:
Assay type in all cases: functional, cell-based
A549 = test: Antiproliferative activity against human A549 cells after 48 hrs by MTT assay; settings: A549, 48 h
Procedure, shortened: (§1)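 Cells seeded in 96-well plates and exposed to compounds for 48 h at 37 °C, 5% CO2. MTT (0.5 mg/mL) then added for 4 h. Supernatant removed, formazan dissolved in DMSO, and OD read at 570 nm. Cisplatin served as positive control.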

Raji = test: Antiproliferative activity against human Raji cells after 48 hrs by MTT assay
Procedure, shortened: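 Human B-lymphoma Raji line kept in RPMI-1640 with 10% FBS and 100 U/mL penicillin at 37 °C, 5% CO2, humidified. Cells were plated in 96 wells and treated with compounds for 48 h. MTT (0.5 mg/mL) was added for 4 h, then formazan was taken up in DMSO after supernatant removal and read at 570 nm. Cisplatin served as positive control.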

SGC-7901 = test: Antiproliferative activity against human SGC7901 cells after 48 hrs by MTT assay; settings: SGC-7901, 48 h; procedure, shortened: as §1
HeLa = test: Antiproliferative activity against human HeLa cells after 48 hrs by MTT assay; procedure, shortened: as §1

SMILES: CCOC(=O)[C@]1(C)CCC[C@@]2(C)[C@@H]3CC[C@@]4(C)C[C@]3(CC[C@@H]21)c1cnn(-c2cccc(Cl)c2)c14
IC50 (A549): 28.2 µM
IC50 (Raji): 9.54 µM
IC50 (SGC-7901): 26.3 µM
IC50 (HeLa): > 50 µM

SMILES: CCOC(=O)[C@]1(C)CCC[C@@]2(C)[C@@H]3CC[C@@]4(C)C[C@]3(CC[C@@H]21)c1cnn(-c2ccc(Cl)cc2)c14
IC50 (A549): 35.3 µM
IC50 (Raji): 13.8 µM
IC50 (SGC-7901): 8.44 µM
IC50 (HeLa): > 50 µM

SMILES: CCOC(=O)[C@]1(C)CCC[C@@]2(C)[C@@H]3CC[C@@]4(C)C[C@]3(CC[C@@H]21)c1cnn(-c2ccc(C)cc2)c14
IC50 (A549): 18.8 µM
IC50 (Raji): 8.61 µM
IC50 (SGC-7901): 34.9 µM
IC50 (HeLa): > 50 µM

SMILES: CCOC(=O)[C@]1(C)CCC[C@@]2(C)[C@@H]3CC[C@@]4(C)C[C@]3(CC[C@@H]21)c1cnn(-c2ccccc2[N+](=O)[O-])c14
IC50 (A549): 42.3 µM
IC50 (Raji): 14.3 µM
IC50 (SGC-7901): 15.6 µM
IC50 (HeLa): > 50 µM

SMILES: CCOC(=O)[C@]1(C)CCC[C@@]2(C)[C@@H]3CC[C@@]4(C)C[C@]3(CC[C@@H]21)c1cnn(-c2ccc([N+](=O)[O-])cc2)c14
IC50 (A549): > 50 µM
IC50 (Raji): 10.2 µM
IC50 (SGC-7901): > 50 µM
IC50 (HeLa): > 50 µM

SMILES: CCOC(=O)[C@]1(C)CCC[C@@]2(C)[C@@H]3CC[C@@]4(C)C[C@]3(CC[C@@H]21)c1cnn(-c2ccc(F)cc2F)c14
IC50 (A549): 20.1 µM
IC50 (Raji): 9.96 µM
IC50 (SGC-7901): 28.4 µM
IC50 (HeLa): > 50 µM

SMILES: CCOC(=O)[C@]1(C)CCC[C@@]2(C)[C@@H]3CC[C@@]4(C)C[C@]3(CC[C@@H]21)c1cnn(-c2cc(Cl)ccc2Cl)c14
IC50 (A549): > 50 µM
IC50 (Raji): 11.7 µM
IC50 (SGC-7901): > 50 µM
IC50 (HeLa): > 50 µM

SMILES: CCOC(=O)[C@]1(C)CCC[C@@]2(C)[C@@H]3CC[C@@]4(C)C[C@]3(CC[C@@H]21)c1cnn(-c2ccc(Cl)c(Cl)c2)c14
IC50 (A549): > 50 µM
IC50 (Raji): 17.1 µM
IC50 (SGC-7901): > 50 µM
IC50 (HeLa): > 50 µM

SMILES: CCOC(=O)[C@]1(C)CCC[C@@]2(C)[C@@H]3CC[C@@]4(C)C[C@]3(CC[C@@H]21)c1cnn(-c2cc(Cl)cc(Cl)c2)c14
IC50 (A549): > 50 µM
IC50 (Raji): 15.8 µM
IC50 (SGC-7901): > 50 µM
IC50 (HeLa): > 50 µM

SMILES: CCOC(=O)[C@]1(C)CCC[C@@]2(C)[C@@H]3CC[C@@]4(C)C[C@]3(CC[C@@H]21)c1cnn(-c2cc(C)ccc2C)c14
IC50 (A549): 17.1 µM
IC50 (Raji): 7.94 µM
IC50 (SGC-7901): 33 µM
IC50 (HeLa): 34.3 µM

SMILES: CCOC(=O)[C@]1(C)CCC[C@@]2(C)[C@@H]3CC[C@@]4(C)C[C@]3(CC[C@@H]21)c1cnn(-c2cc(C)cc(C)c2)c14
IC50 (A549): > 50 µM
IC50 (Raji): 12.5 µM
IC50 (SGC-7901): > 50 µM
IC50 (HeLa): > 50 µM

Results, then the compound that gave them:

IC50 (A549): 21.5 µM
IC50 (Raji): 10.1 µM
IC50 (SGC-7901): 25.4 µM
IC50 (HeLa): 34.6 µM
SMILES: CCOC(=O)[C@]1(C)CCC[C@@]2(C)[C@@H]3CC[C@@]4(C)C[C@]3(CC[C@@H]21)c1cnn(-c2ccccc2Cl)c14

IC50 (A549): 17.4 µM
IC50 (Raji): 11.3 µM
IC50 (SGC-7901): 30.3 µM
IC50 (HeLa): 41.1 µM
SMILES: CCOC(=O)[C@]1(C)CCC[C@@]2(C)[C@@H]3CC[C@@]4(C)C[C@]3(CC[C@@H]21)c1cnn(-c2ccccc2Br)c14

IC50 (A549): 28.3 µM
IC50 (Raji): 14 µM
IC50 (SGC-7901): > 50 µM
IC50 (HeLa): > 50 µM
SMILES: CCOC(=O)[C@]1(C)CCC[C@@]2(C)[C@@H]3CC[C@@]4(C)C[C@]3(CC[C@@H]21)[C@@H]1CN(c2ccccc2)N=C14

IC50 (A549): 32.6 µM
IC50 (Raji): 17.2 µM
IC50 (SGC-7901): 34.7 µM
IC50 (HeLa): > 50 µM
SMILES: CCOC(=O)[C@]1(C)CCC[C@@]2(C)[C@@H]3CC[C@@]4(C)C[C@]3(CC[C@@H]21)[C@@H]1CN(c2ccccc2F)N=C14

IC50 (A549): > 50 µM
IC50 (Raji): 29.1 µM
IC50 (SGC-7901): > 50 µM
IC50 (HeLa): > 50 µM
SMILES: CCOC(=O)[C@]1(C)CCC[C@@]2(C)[C@@H]3CC[C@@]4(C)C[C@]3(CC[C@@H]21)[C@@H]1CN(c2cccc(F)c2)N=C14

IC50 (A549): > 50 µM
IC50 (Raji): > 50 µM
IC50 (SGC-7901): > 50 µM
IC50 (HeLa): > 50 µM
SMILES: CCOC(=O)[C@]1(C)CCC[C@@]2(C)[C@@H]3CC[C@@]4(C)C[C@]3(CC[C@@H]21)[C@@H]1CN(c2ccccc2Cl)N=C14

IC50 (A549): > 50 µM
IC50 (Raji): > 50 µM
IC50 (SGC-7901): > 50 µM
IC50 (HeLa): > 50 µM
SMILES: CCOC(=O)[C@]1(C)CCC[C@@]2(C)[C@@H]3CC[C@@]4(C)C[C@]3(CC[C@@H]21)[C@@H]1CN(c2ccc(Cl)cc2)N=C14

IC50 (A549): > 50 µM
IC50 (Raji): 25.1 µM
IC50 (SGC-7901): > 50 µM
IC50 (HeLa): > 50 µM
SMILES: CCOC(=O)[C@]1(C)CCC[C@@]2(C)[C@@H]3CC[C@@]4(C)C[C@]3(CC[C@@H]21)[C@@H]1CN(c2cccc(Br)c2)N=C14

IC50 (A549): > 50 µM
IC50 (Raji): > 50 µM
IC50 (SGC-7901): > 50 µM
IC50 (HeLa): > 50 µM
SMILES: CCOC(=O)[C@]1(C)CCC[C@@]2(C)[C@@H]3CC[C@@]4(C)C[C@]3(CC[C@@H]21)[C@@H]1CN(c2ccc([N+](=O)[O-])cc2)N=C14
